{"source": "PubChem BioAssay", "note": "Active and inactive are the calls of the source.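 How the source made its calls, unless noted: active means current rise at least 3 SD above the untreated control mean in each of two repeat wells; inactive means the rest.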", "data": [{"target": "Potassium voltage-gated channel subfamily KQT member 2 (Rattus norvegicus) (UniProt O88943)", "sequence (O88943 whole entry, looked up)": "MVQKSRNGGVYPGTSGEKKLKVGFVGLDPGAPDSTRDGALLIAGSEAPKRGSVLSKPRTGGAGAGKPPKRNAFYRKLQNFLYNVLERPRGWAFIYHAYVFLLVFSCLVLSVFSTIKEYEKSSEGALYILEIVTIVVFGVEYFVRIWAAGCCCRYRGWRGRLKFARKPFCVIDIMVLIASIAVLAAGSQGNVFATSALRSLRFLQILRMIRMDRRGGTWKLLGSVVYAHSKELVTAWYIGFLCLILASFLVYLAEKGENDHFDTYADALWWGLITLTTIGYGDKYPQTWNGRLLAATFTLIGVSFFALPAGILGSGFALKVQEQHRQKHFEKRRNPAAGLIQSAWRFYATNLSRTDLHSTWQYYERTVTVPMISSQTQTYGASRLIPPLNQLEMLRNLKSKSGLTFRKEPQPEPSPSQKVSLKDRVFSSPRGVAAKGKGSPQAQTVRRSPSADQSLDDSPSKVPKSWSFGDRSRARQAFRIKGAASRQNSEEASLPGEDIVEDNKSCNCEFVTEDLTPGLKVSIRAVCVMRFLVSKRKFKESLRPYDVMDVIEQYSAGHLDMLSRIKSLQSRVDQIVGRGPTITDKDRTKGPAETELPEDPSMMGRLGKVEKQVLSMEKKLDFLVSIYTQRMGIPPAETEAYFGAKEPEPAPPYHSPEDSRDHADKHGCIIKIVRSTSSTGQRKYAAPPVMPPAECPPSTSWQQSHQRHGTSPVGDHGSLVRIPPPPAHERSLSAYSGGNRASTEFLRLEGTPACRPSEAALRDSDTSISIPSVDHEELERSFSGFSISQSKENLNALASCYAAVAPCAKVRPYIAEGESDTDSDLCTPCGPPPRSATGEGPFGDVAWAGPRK", "experiment": "rat KCNQ2 channel potentiation, selectivity assay for KCNQ1 potentiator project, KCNQ2-CHO-K1 cells (AID 493009;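 active means mean duplicate potentiation above the buffer control mean plus 5 SD of buffer wells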;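 further: assay conditions were tuned for KCNQ1 rather than KCNQ2 modulators; signal is max minus min fluorescence divided by baseline after thallium stimulus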)", "details": "FluxOR thallium flux fluorescence, at 10 µM; hits give high values, scaled: buffer 0, activator control 100", "values": [{"molecule": "CCOC(=O)c1sc(C)nc1C1CCN(C(=O)OCC)CC1", "outcome": "inactive"}, {"molecule": "NNc1nc2ccc(Cl)cc2s1", "outcome": "inactive"}, {"molecule": "Cc1cccc(C(=O)Oc2csc(=S)n2C(=O)c2cccc(C)c2)c1", "potentiation": "158% (active)"}, {"molecule": "CCOC(=O)C(C)Oc1cccc2c(=O)n(CC(=O)NCc3ccc4c(c3)OCO4)ccc12", "note": "(stereo not given)", "outcome": "inactive"}, {"molecule": "Cc1noc(C)c1COc1ccc(CC(=O)NCc2ccccc2)cc1", "outcome": "inactive"}, {"molecule": "CCOC(=O)c1cnc(SCC(=O)Nc2nc(C)c(C)s2)nc1N", "outcome": "inactive"}, {"molecule": "O=C(COC(=O)C1C2CC3OC(=O)C1C3C2)Nc1ccc(Cl)cc1", "note": "(stereo not given)", "outcome": "inactive"}, {"molecule": "Cc1ccc(C(=O)Nc2nnn(C)n2)cc1", "outcome": "inactive"}, {"molecule": "O=C(NC(=S)N1CCN(C/C=C/c2ccccc2)CC1)c1ccc(F)cc1", "potentiation": "260% (active)"}, {"molecule": "Cn1c(=O)c2c(SC3CCCC3)nc(C3CC3)nc2n(C)c1=O", "outcome": "inactive"}, {"molecule": "CC(C)(C)c1ccc(C(=O)NC(=S)Nc2nc3c(s2)CCCC3)cc1", "potentiation": "217% (active)"}, {"molecule": "CCOC(=O)c1c(N2C(=O)Nc3ccccc3N2O)n[nH]c1-c1cccc(Cl)c1", "outcome": "inactive"}, {"molecule": "Cc1c(CN(C)C)c2c(n1C)C(=O)c1ccc(Br)cc1-2", "potentiation": "159% (active)"}, {"molecule": "COc1ccc(N2CCN(C(=S)NC(=O)c3cccs3)CC2)c([N+](=O)[O-])c1", "potentiation": "232% (active)"}, {"molecule": "S=c1nc(Cc2ccc(Cl)cc2)[nH]c2ccccc12", "potentiation": "350% (active)"}, {"molecule": "CC1CN(c2nc(-c3ccc(Br)cc3)nnc2-c2ccccc2)CC(C)N1", "note": "(stereo not given)", "outcome": "inactive"}, {"molecule": "CCCCn1c(SCC(=O)/C(C#N)=C(\\C)N)nc2ccccc2c1=O", "outcome": "inactive"}, {"molecule": "CSC(=S)N/N=C/c1ccccc1", "potentiation": "226% (active)"}, {"molecule": "COc1ccc(NS(=O)(=O)c2ccc(N/N=C(\\C)c3ccncc3)c([N+](=O)[O-])c2)cc1", "outcome": "inactive"}, {"molecule": "COc1ccc(C)cc1-n1c(C)cc(C=O)c1C", "potentiation": "153% (active)"}, {"molecule": "O=C(NC(=S)Nc1ccccc1N1CCCCC1)c1ccc(F)cc1Cl", "outcome": "inactive"}, {"molecule": "COc1cccc(C(=O)COc2ccc(NC(=O)c3ccccc3)cc2)c1", "outcome": "inactive"}, {"molecule": "CC(Oc1ccc(Br)cc1)C(=O)Nc1ccc(S(=O)(=O)N(C)C2CCN(C)CC2)cc1", "note": "(stereo not given)", "potentiation": "570% (active)"}, {"molecule": "C/C(=N\\NC(=O)c1cc2ccccc2cc1O)c1ccccn1", "potentiation": "169% (active)"}, {"molecule": "CCNC(=S)Nc1nc2c(cc1C(=O)OCC)CCCC2", "potentiation": "177% (active)"}, {"molecule": "O=c1ccc(-c2ccc(S(=O)(=O)Nc3ccccc3)o2)n[nH]1", "outcome": "inactive"}, {"molecule": "COc1ccc(CN2C(=O)C(O)(CC(=O)c3ccc4c(c3)OCO4)c3ccccc32)cc1OC", "note": "(stereo not given)", "outcome": "inactive"}, {"molecule": "Cc1cccc(NC(=S)NNC(=O)c2cc3c(s2)CCC(C)C3)c1C", "note": "(stereo not given)", "potentiation": "264% (active)"}, {"molecule": "CC(/C=N/NC(=O)c1cc(-c2cccs2)[nH]n1)=C\\c1ccccc1", "potentiation": "250% (active)"}, {"molecule": "CC1CCCCN1C(=S)NC(=O)c1cccs1", "note": "(stereo not given)", "outcome": "inactive"}, {"molecule": "O=C(Nc1nc2c(F)cc(F)cc2s1)C1COc2ccccc2O1", "note": "(stereo not given)", "potentiation": "194% (active)"}, {"molecule": "O=C(CN1C(=O)COc2ccccc21)N(Cc1cccnc1)Cc1cccc(F)c1", "outcome": "inactive"}, {"molecule": "CCc1nnc(NC(=O)c2ccc(S(=O)(=O)N(CC)Cc3ccccc3)cc2)o1", "potentiation": "270% (active)"}, {"molecule": "CCOC(=O)Cn1c(=S)[nH]c2c(oc3ccc(Cl)cc32)c1=O", "potentiation": "218% (active)"}, {"molecule": "CCOC(=O)c1cccc(C(=O)Nc2nc3ccc(OC)cc3s2)n1", "outcome": "inactive"}, {"molecule": "CCC/C=N/NC(=O)c1[nH]c2c([N+](=O)[O-])cccc2c1C", "outcome": "inactive"}, {"molecule": "Cc1ccc(C(=O)N2CCNC(=O)C2CC(=O)Nc2ccc(F)cc2)cc1C", "note": "(stereo not given)", "outcome": "inactive"}, {"molecule": "COc1ccc(C(=O)c2ccc(OC)c(N)c2)cc1N", "potentiation": "178% (active)"}, {"molecule": "CCCCNC(=S)NC(=O)c1ccc([N+](=O)[O-])cc1", "potentiation": "190% (active)"}, {"molecule": "Cc1ccc(-c2nc(N)s[n+]2-c2ccccc2)cc1", "potentiation": "155% (active)"}]}, {"target": "Potassium voltage-gated channel subfamily KQT member 1 (Homo sapiens) (UniProt P51787)", "sequence (P51787 whole entry, looked up)": "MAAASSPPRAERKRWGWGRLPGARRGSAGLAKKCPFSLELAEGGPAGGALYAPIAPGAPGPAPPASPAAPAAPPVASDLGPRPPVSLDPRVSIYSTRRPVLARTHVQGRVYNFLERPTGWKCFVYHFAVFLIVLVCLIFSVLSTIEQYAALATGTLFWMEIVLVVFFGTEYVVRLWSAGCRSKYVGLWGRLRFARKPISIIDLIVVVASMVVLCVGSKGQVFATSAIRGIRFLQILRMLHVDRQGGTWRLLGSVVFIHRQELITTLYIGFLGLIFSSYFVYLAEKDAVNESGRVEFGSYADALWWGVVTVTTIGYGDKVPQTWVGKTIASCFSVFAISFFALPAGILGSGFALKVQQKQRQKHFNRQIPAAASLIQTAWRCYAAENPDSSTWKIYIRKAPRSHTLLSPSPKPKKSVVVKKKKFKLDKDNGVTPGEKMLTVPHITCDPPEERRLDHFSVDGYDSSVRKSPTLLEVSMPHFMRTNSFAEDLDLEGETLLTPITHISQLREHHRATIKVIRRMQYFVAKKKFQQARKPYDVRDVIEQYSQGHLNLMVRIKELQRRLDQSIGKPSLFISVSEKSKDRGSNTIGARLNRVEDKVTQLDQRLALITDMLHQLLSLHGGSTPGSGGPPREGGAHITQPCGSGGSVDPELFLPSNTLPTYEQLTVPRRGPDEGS", "experiment": "KCNQ1 channel current potentiators, confirmation, orthogonal assay for KCNQ1 potentiator project, IonWorks patch clamp, KCNQ1-CHO cells (AID 493184);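 on current potentiation: percent change of the same well's current before compound addition so 0% = no change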", "details": "automated patch clamp current, at 10 µM; hits give high values", "how_it_was_run": "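Test system: KCNQ1-expressing CHO cells. Medium: pH 7.4 external bath. Probe or stimulus: voltage step from -90 mV holding to +40 mV, 2,000 ms. Compound: 10 µM final, single point. Detection: automated perforated-patch electrophysiology. Read-out: percent current increase versus pre-compound level. Repeats: two replicates.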", "values": [{"molecule": "CCOC(=O)c1sc(C)nc1C1CCN(C(=O)OCC)CC1", "outcome": "inactive"}, {"molecule": "NNc1nc2ccc(Cl)cc2s1", "outcome": "inactive"}, {"molecule": "Cc1cccc(C(=O)Oc2csc(=S)n2C(=O)c2cccc(C)c2)c1", "outcome": "inactive"}, {"molecule": "CCOC(=O)C(C)Oc1cccc2c(=O)n(CC(=O)NCc3ccc4c(c3)OCO4)ccc12", "note": "(stereo not given)", "outcome": "inactive"}, {"molecule": "Cc1noc(C)c1COc1ccc(CC(=O)NCc2ccccc2)cc1", "outcome": "inactive"}, {"molecule": "CCOC(=O)c1cnc(SCC(=O)Nc2nc(C)c(C)s2)nc1N", "outcome": "inactive"}, {"molecule": "O=C(COC(=O)C1C2CC3OC(=O)C1C3C2)Nc1ccc(Cl)cc1", "note": "(stereo not given)", "outcome": "inactive"}, {"molecule": "Cc1ccc(C(=O)Nc2nnn(C)n2)cc1", "outcome": "inactive"}, {"molecule": "O=C(NC(=S)N1CCN(C/C=C/c2ccccc2)CC1)c1ccc(F)cc1", "outcome": "inactive"}, {"molecule": "Cn1c(=O)c2c(SC3CCCC3)nc(C3CC3)nc2n(C)c1=O", "outcome": "inactive"}, {"molecule": "CC(C)(C)c1ccc(C(=O)NC(=S)Nc2nc3c(s2)CCCC3)cc1", "outcome": "inactive"}, {"molecule": "CCOC(=O)c1c(N2C(=O)Nc3ccccc3N2O)n[nH]c1-c1cccc(Cl)c1", "outcome": "inactive"}, {"molecule": "Cc1c(CN(C)C)c2c(n1C)C(=O)c1ccc(Br)cc1-2", "outcome": "inactive"}, {"molecule": "COc1ccc(N2CCN(C(=S)NC(=O)c3cccs3)CC2)c([N+](=O)[O-])c1", "outcome": "inactive"}, {"molecule": "S=c1nc(Cc2ccc(Cl)cc2)[nH]c2ccccc12", "outcome": "inactive"}, {"molecule": "CC1CN(c2nc(-c3ccc(Br)cc3)nnc2-c2ccccc2)CC(C)N1", "note": "(stereo not given)", "outcome": "inactive"}, {"molecule": "CCCCn1c(SCC(=O)/C(C#N)=C(\\C)N)nc2ccccc2c1=O", "outcome": "inactive"}, {"molecule": "CSC(=S)N/N=C/c1ccccc1", "outcome": "inactive"}, {"molecule": "COc1ccc(NS(=O)(=O)c2ccc(N/N=C(\\C)c3ccncc3)c([N+](=O)[O-])c2)cc1", "outcome": "inactive"}, {"molecule": "COc1ccc(C)cc1-n1c(C)cc(C=O)c1C", "outcome": "inactive"}, {"molecule": "O=C(NC(=S)Nc1ccccc1N1CCCCC1)c1ccc(F)cc1Cl", "outcome": "inactive"}, {"molecule": "COc1cccc(C(=O)COc2ccc(NC(=O)c3ccccc3)cc2)c1", "outcome": "inactive"}, {"molecule": "CC(Oc1ccc(Br)cc1)C(=O)Nc1ccc(S(=O)(=O)N(C)C2CCN(C)CC2)cc1", "note": "(stereo not given)", "outcome": "inactive"}, {"molecule": "C/C(=N\\NC(=O)c1cc2ccccc2cc1O)c1ccccn1", "current potentiation": "21.5% (active)"}, {"molecule": "CCNC(=S)Nc1nc2c(cc1C(=O)OCC)CCCC2", "outcome": "inactive"}, {"molecule": "O=c1ccc(-c2ccc(S(=O)(=O)Nc3ccccc3)o2)n[nH]1", "outcome": "inactive"}, {"molecule": "COc1ccc(CN2C(=O)C(O)(CC(=O)c3ccc4c(c3)OCO4)c3ccccc32)cc1OC", "note": "(stereo not given)", "outcome": "inactive"}, {"molecule": "Cc1cccc(NC(=S)NNC(=O)c2cc3c(s2)CCC(C)C3)c1C", "note": "(stereo not given)", "outcome": "inactive"}, {"molecule": "CC(/C=N/NC(=O)c1cc(-c2cccs2)[nH]n1)=C\\c1ccccc1", "outcome": "inactive"}, {"molecule": "CC1CCCCN1C(=S)NC(=O)c1cccs1", "note": "(stereo not given)", "outcome": "inactive"}, {"molecule": "O=C(Nc1nc2c(F)cc(F)cc2s1)C1COc2ccccc2O1", "note": "(stereo not given)", "outcome": "inactive"}, {"molecule": "O=C(CN1C(=O)COc2ccccc21)N(Cc1cccnc1)Cc1cccc(F)c1", "outcome": "inactive"}, {"molecule": "CCc1nnc(NC(=O)c2ccc(S(=O)(=O)N(CC)Cc3ccccc3)cc2)o1", "outcome": "inactive"}, {"molecule": "CCOC(=O)Cn1c(=S)[nH]c2c(oc3ccc(Cl)cc32)c1=O", "outcome": "inactive"}, {"molecule": "CCOC(=O)c1cccc(C(=O)Nc2nc3ccc(OC)cc3s2)n1", "outcome": "inactive"}, {"molecule": "CCC/C=N/NC(=O)c1[nH]c2c([N+](=O)[O-])cccc2c1C", "outcome": "inactive"}, {"molecule": "Cc1ccc(C(=O)N2CCNC(=O)C2CC(=O)Nc2ccc(F)cc2)cc1C", "note": "(stereo not given)", "outcome": "inactive"}, {"molecule": "COc1ccc(C(=O)c2ccc(OC)c(N)c2)cc1N", "outcome": "inactive"}, {"molecule": "CCCCNC(=S)NC(=O)c1ccc([N+](=O)[O-])cc1", "outcome": "inactive"}, {"molecule": "Cc1ccc(-c2nc(N)s[n+]2-c2ccccc2)cc1", "outcome": "inactive"}]}]}
